Experimental data collected from several papers.
Protocols differ between the studies behind these lines.

SMILES | cell line | assay | test system | setting | quantity | result
COc1ccc(C=NNC(=S)Nc2ccc(C#N)cc2)cc1 | CRFK | cell growth or viability, MTS | – | – | CC50 | > 100 µg/mL
CC(N)C12CC3CC(CC(C3)C1)C2 (stereo not drawn) | MDCK | cell growth or viability, MTT | – | 72 h | CC50 | 62 µM
Nc1nc(O)c2ncn(COC(CO)CO)c2n1 | CRFK | cell growth or viability, MTS | – | – | CC50 | > 100 µM
O=C(CCCN1CCC(O)(c2ccc(Cl)cc2)CC1)c1ccc(Br)cc1 | K562 | cell growth or viability | – | – | IC50 | 41.2 µM
CC[C@@]1(O)C(=O)OCc2c1cc1n(c2=O)Cc2cc3ccccc3nc2-1 | MDCK | – | Caco-2 | 0.5 µM, 105 min, pH 7.4 | Papp A→B | 27 ×10⁻⁶ cm/s
CCC(CC)O[C@@H]1C=C(C(=O)O)C[C@H](N)[C@H]1NC(C)=O | MDCK | cell growth or viability, MTT | – | 72 h | CC50 | > 200 µM
N#Cc1ccc(NC(=S)NN)cc1 | CRFK | cell growth or viability, MTS | – | – | CC50 | 84.6 µg/mL
CC(C)(C)NC(=O)N[C@H](C(=O)N1C[C@H]2[C@@H]([C@H]1C(=O)NC(CC1CCC1)C(=O)C(N)=O)C2(C)C)C(C)(C)C (stereo partly drawn) | MDCK | cell growth or viability, neutral red | – | 48 h | CC50 | > 100 µM
CC(C)[C@H](N)C(=O)N1CCC[C@H]1B(O)O | K562 | cell growth or viability, ATP luminescence | – | 60 µM, 5 days | viability | 98%
